Laboratory results taken from ChEMBL document CHEMBL1158591, “Discovery of 2-chloro-N-((4,4-difluoro-1-hydroxycyclohexyl)methyl)-5-(5-fluoropyrimidin-2-yl)benzamide as a potent and CNS penetrable P2X7 receptor antagonist” (Bioorg Med Chem Lett, 2010).

How the values were obtained:
Type in all cases: ADME, organism-based
Rattus norvegicus = assay: Volume of distribution at steady state in Sprague-Dawley rat at 1 mg/kg, iv and po; parameters: dose 1 mg/kg; details: in vivo
In short: (§1)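 Male Sprague Dawley rats, IV/PO crossover pharmacokinetics, dosed at 1 mpk by each route.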

[1] = Oral bioavailability in Sprague-Dawley rat at 1 mg/kg, po; details: in vivo; in short: as §1
[2] = Ratio of drug level in brain to plasma in iv dosed Sprague-Dawley rat; details: brain and plasma
In short: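 Male Sprague Dawley rats given a steady-state IV infusion. Ratio is compound concentration in brain over that in plasma.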

Compound	Vdss (Rattus norvegicus)	bioavailability [1]	Kp [2]
O=C(NCC1(O)CCCCCC1)c1cc(-c2ncc(F)cn2)ccc1Cl	0.9 L/kg	35%	0.7
O=C(NCC1(O)CCC(F)(F)CC1)c1cc(-c2ncc(F)cn2)ccc1Cl	1.3 L/kg	84%	1.3
